From ChEMBL document CHEMBL1138250, “Spiro- and dispiro-1,2-dioxolanes: contribution of iron(II)-mediated one-electron vs two-electron reduction to the activity of antimalarial peroxides” (J Med Chem, 2007)
In brackets after ≈: the same amount, converted by molar mass.

How the values were obtained:
Plasmodium berghei = assay: Antimalarial activity as reduced parasitaemia against Plasmodium berghei infected NMRI mice (Mus musculus) at 100 mg/kg peroral dose 3 days post-infection; type: functional; parameters: scale not given: the % may be the effect or the level left; conditions: route oral
Outline: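 Groups of three NMRI mice infected with P. berghei were dosed orally 1 day after infection with 100 mg/kg, dissolved or suspended in 3% ethanol/7% Tween-80 vehicle. Percent reduction in parasitemia was read on day 3 post-infection against an untreated control group; individual measurements generally within 10%.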

Plasmodium falciparum [1] = assay: Antimalarial activity against chloroquine-resistant Plasmodium falciparum K1; type: functional, organism-based
Outline: (§1)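 IC50 (ng/mL) against P. falciparum blood stages, K1 (chloroquine-resistant) and NF54 (chloroquine-sensitive), reported as the mean of n = 2-3 determinations; individual measurements generally within 50% of each other.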

Plasmodium falciparum [2] = assay: Antimalarial activity against chloroquine-sensitive Plasmodium falciparum NF54; type: functional, organism-based; outline: as §1
Plasmodium falciparum [3] = assay: Antimalarial activity against Plasmodium falciparum; type: functional, organism-based
Outline: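 In vitro assay against chloroquine-resistant K1 and chloroquine-sensitive NF54 strains of P. falciparum. IC50 is reported in ng/mL as the mean of 2-3 determinations per strain, and individual measurements generally differed by less than 50%.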

Row | Compound | Activity (Plasmodium berghei) [%] | IC50 (Plasmodium falciparum [1]) [µg/mL] | IC50 (Plasmodium falciparum [2]) [µg/mL] | IC50 (Plasmodium falciparum [3]) [µg/mL]
1 | CC(C)(C)C1CCC2(CC1)CC1(CCCC1)OO2 (stereo not drawn) | 45 | 0.13 (≈ 0.515 µM) | 0.18 (≈ 0.713 µM) | –
2 | CCCC1(CCC)CC2(OO1)C1CC3CC(C1)CC2C3 (stereo not drawn) | 6 | 0.12 (≈ 0.431 µM) | 0.12 (≈ 0.431 µM) | –
3 | OC1(CC2(O)C3CC4CC(C3)CC2C4)CCCCC1 (stereo not drawn) | – | – | – | > 1
4 | C1CCC2(CC1)CC1(OO2)C2CC3CC(C2)CC1C3 (stereo not drawn) | 0 | 0.77 (≈ 2.93 µM) | 0.66 (≈ 2.52 µM) | –
5 | CC(C)(C)C1CCC2(CC1)CC1(CCCCC1)OO2 (stereo not drawn) | 30 | 0.063 (≈ 0.236 µM) | 0.12 (≈ 0.45 µM) | –
6 | CC1(CCCO)CC2(CCCCC2)OO1 (stereo not drawn) | 0 | 0.05 (≈ 0.233 µM) | 0.08 (≈ 0.373 µM) | –
7 | CCCC1(CCC)CC2(CCCCC2)OO1 | 0 | 0.23 (≈ 1.02 µM) | 0.36 (≈ 1.59 µM) | –
8 | c1ccc(C2CCC3(CC2)CC2(CCCCC2)OO3)cc1 (stereo not drawn) | 84 | 0.041 (≈ 0.143 µM) | 0.093 (≈ 0.325 µM) | –
9 | c1ccc(C2CCC3(CC2)CC2(CCCC2)OO3)cc1 (stereo not drawn) | 49 | 0.038 (≈ 0.14 µM) | 0.083 (≈ 0.305 µM) | –
10 | CCOC(=O)CCC1(C)CC2(CCCCC2)OO1 (stereo not drawn) | 18 | 0.048 (≈ 0.187 µM) | 0.081 (≈ 0.316 µM) | –
11 | C1CCC2(CC1)CC1(CCCCC1)OO2 | 0 | 0.041 (≈ 0.195 µM) | 0.11 (≈ 0.523 µM) | –
12 | CC1(CCC(=O)O)CC2(CCCCC2)OO1 (stereo not drawn) | 0 | > 1 | > 1 | –
13 | c1ccc(C2CCC3(CC2)CC2(OO3)C3CC4CC(C3)CC2C4)cc1 (stereo not drawn) | 0 | > 1 | > 1 | –
14 | c1ccc(C2CC3(CCCCC3)OO2)cc1 (stereo not drawn) | 0 | 0.44 (≈ 2.02 µM) | 0.66 (≈ 3.02 µM) | –
15 | C1CCC2(CC1)CC1(CCCC1)OO2 | 0 | 0.041 (≈ 0.209 µM) | 0.062 (≈ 0.316 µM) | –
